One data set addresses Histamine H3 receptor (Homo sapiens, UniProt Q9Y5N1). Kind of data set: Displacement of [3H]Nalpha-methylhistamine from recombinant human H3 receptor expressed in HEK293 cells after 90 mins by liquid scintillation counting method. The class given is cell-based. In short, it runs like this:
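Thawed, homogenized membranes from HEK-293 cells stably expressing full-length human H3R, incubated 90 min at RT with shaking with 2 nM [3H]Nα-methylhistamine (KD 3.08 nM) and 5–11 concentrations (0.01 nM–10 µM). Nonspecific binding with pitolisant 10 µM. GF/B filtration (0.3% PEI), ice-cold water washes, scintillation counting. Ki by Cheng-Prusoff; mean (95% CI), ≥3 experiments in at least duplicate.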
In general terms: Displacement assays read how much labelled ligand stays bound in the presence of the test substance.

Data set [1] concerns Rattus norvegicus. The data set can be described thus: Reversal of RAMH-induced dipsogenia in Krf:(WI) WU rat assessed as inhibition of drinking response at 1.25 mg/kg, ip pretreated for 30 mins followed by RAMH stimulation for 20 mins measured for 30 mins relative to control. The class given is functional. A digest of the protocol: (§1)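 Male Wistar Krf:(WI) WU rats (<250 g), 6–8 per group. Compound, pitolisant or vehicle (1% Tween 80) given i.p. 30 min before RAMH 10 mg/kg i.p. Water intake measured for 30 min, starting 20 min after RAMH. Inhibition = 100 − (individual intake / RAMH-group intake) × 100. ED50 by log-probit with 95% CL; one-way ANOVA with Dunnett.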

The next data set has as its target Histamine H4 receptor (Homo sapiens, UniProt Q9H3N8). The data set can be described thus: Inhibition of human H4 receptor.
In data set [2] the target is Histamine H1 receptor (Cavia porcellus) (UniProt P31389). Kind of data set: Competitive antagonist activity at H1 receptor in guinea pig ileum assessed as inhibition of histamine-induced ileum contraction measured after 15 mins. In short, it runs like this: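 Ileum from male guinea pigs cut into 2 cm segments in Krebs at 37°C, pH 7.4, O2/CO2 19:1, 0.5 g resting tension, equilibrated 60 min. Cumulative histamine curve (10 nM–10 µM), then 15 min with one antagonist concentration per tissue and a repeat curve. Responses are % of first-curve max. pA2 comes from Schild analysis if slope ≈1, otherwise pKB from concentration ratio; 4–8 repeats.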
Chain of Histamine H1 receptor (Cavia porcellus) (P31389 whole entry): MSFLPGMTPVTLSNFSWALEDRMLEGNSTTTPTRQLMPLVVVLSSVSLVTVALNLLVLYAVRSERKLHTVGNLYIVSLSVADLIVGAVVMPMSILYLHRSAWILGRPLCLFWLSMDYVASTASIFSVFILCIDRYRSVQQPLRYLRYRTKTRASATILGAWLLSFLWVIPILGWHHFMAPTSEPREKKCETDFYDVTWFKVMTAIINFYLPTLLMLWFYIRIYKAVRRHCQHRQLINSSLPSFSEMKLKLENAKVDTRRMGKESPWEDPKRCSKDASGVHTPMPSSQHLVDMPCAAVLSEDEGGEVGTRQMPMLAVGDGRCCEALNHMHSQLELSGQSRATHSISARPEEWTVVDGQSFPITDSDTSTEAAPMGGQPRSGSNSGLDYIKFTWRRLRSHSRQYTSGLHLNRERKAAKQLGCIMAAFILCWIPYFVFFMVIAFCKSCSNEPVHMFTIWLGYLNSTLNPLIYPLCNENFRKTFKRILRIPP

Data set [3] in a line: Drug metabolism in human liver microsomes after 2 hrs by UPLC analysis. The class given is ADME, microsome. Particulars: read-out: Drug metabolism. In short, it runs like this: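 Incubation with human liver microsomes for 120 min; reaction mixture analysed by UPLC-MS, with MS fragmentation used to identify metabolites. In silico site-of-metabolism prediction run alongside.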
For orientation: Liver microsomes are vesicles of endoplasmic reticulum, rich in cytochrome P450 enzymes.

The species entered for data set [4] is Cavia porcellus. The data set can be described thus: Agonist activity at muscarinic receptor in guinea pig ileum assessed as induction of ileum contraction measured after 15 mins.
Data set [5] has as its system Rattus norvegicus. Kind of data set: Reversal of RAMH-induced dipsogenia in ip dosed Krf:(WI) WU rat assessed as inhibition of drinking response pretreated for 30 mins followed by RAMH stimulation for 20 mins measured for 30 mins. Type of data set: functional. In short, it runs like this: as §1
In data set [6] the test system is Mus musculus. Kind of data set: Reversal of scopolamine-induced memory deficit in Albino Swiss CD-1 mouse assessed as increase in step through latency time at 2.5 to 30 mg/kg, ip treated for 1 hr before training followed by scopolamine challenge 30 mins before training measured 24 hrs after training trial by passive avoidance test. Type of data set: functional, organism-based.

For data set [7], the species on record is Cavia porcellus. The data set can be described thus: (§2) Antagonist activity at muscarinic receptor in guinea pig ileum assessed as carbachol-induced ileum contraction measured after 15 mins. A digest of the protocol:
(§3)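 Male guinea-pig ileum (300-400 g), 2 cm segments in Krebs solution at 37°C, pH 7.4, O2/CO2 19:1, 0.5 g resting tension, 60 min equilibration. Cumulative agonist curves were run with histamine (10 nM–10 µM; H1) or carbachol (3 nM–3 µM; muscarinic), then repeated after 15 min with one antagonist concentration per tissue. Responses were taken as % of first-curve Emax, with pA2 from Schild analysis or pKB from the concentration ratio.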

Data set [8] has as its system Mus musculus. The data set can be described thus: Reversal of scopolamine-induced memory deficit in Albino Swiss CD-1 mouse assessed as increase in step through latency time at 2.5 to 30 mg/kg, ip treated for 1 hr prior to testing followed by scopolamine challenge measured after 30 mins by passive avoidance test. The class given is functional, organism-based.
Data set [9] has as its target Histamine H1 receptor (Cavia porcellus) (UniProt P31389). Kind of data set: Agonist activity at H1 receptor in guinea pig ileum assessed as induction of ileum contraction measured after 15 mins.
Data set [10] shares this target. Kind of data set: Antagonist activity at H1 receptor in guinea pig ileum assessed as inhibition of histamine-induced ileum contraction measured after 15 mins. A digest of the protocol: as §3
In data set [11] the test system is Mus musculus. Kind of data set: Anticonvulsant activity in ip dosed maximal electroshock induced seizure TO mouse model assessed as suppression of tonic hind limb extension pretreated for 30 to 45 mins followed by maximal electroshock induction. The class given is functional, organism-based. On the technique in general: Protection in the maximal electroshock model is a classic sign of anticonvulsant action.

The subject of data set [12] is Mus musculus. The data set can be described thus: Anticonvulsant activity in maximal electroshock induced seizure TO mouse model assessed as suppression of tonic hind limb extension at 10 mg/kg, ip pretreated for 30 to 45 mins followed by maximal electroshock induction. The class given is functional, organism-based.
The subject of data set [13] is Mus musculus. Kind of data set: Toxicity in TO mouse model assessed as mortality at 10 mg/kg, ip. Type of data set: organism-based. Particulars: in vivo.
Data set [14] in a line: as §2. Particulars: Cavia porcellus, 0.25 h; read-out: pA2 (converted). A digest of the protocol: as §3

Activity calls are given as the source filed them. The calls are words filed in the database; no cut-off is given here.

Chain of Histamine H3 receptor (Q9Y5N1 whole entry): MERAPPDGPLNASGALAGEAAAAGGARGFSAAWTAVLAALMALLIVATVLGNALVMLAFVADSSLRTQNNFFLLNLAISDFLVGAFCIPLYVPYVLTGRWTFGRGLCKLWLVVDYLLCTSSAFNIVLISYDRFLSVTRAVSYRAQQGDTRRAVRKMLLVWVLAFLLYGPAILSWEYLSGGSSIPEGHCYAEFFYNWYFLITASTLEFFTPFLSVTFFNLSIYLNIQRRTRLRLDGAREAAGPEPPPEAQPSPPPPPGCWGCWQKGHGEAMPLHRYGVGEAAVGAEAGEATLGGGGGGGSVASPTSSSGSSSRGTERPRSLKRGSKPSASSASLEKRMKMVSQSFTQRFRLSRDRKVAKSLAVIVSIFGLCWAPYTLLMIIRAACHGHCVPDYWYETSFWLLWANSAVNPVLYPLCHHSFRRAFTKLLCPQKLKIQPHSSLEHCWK
Chain of Histamine H4 receptor (Q9H3N8 whole entry): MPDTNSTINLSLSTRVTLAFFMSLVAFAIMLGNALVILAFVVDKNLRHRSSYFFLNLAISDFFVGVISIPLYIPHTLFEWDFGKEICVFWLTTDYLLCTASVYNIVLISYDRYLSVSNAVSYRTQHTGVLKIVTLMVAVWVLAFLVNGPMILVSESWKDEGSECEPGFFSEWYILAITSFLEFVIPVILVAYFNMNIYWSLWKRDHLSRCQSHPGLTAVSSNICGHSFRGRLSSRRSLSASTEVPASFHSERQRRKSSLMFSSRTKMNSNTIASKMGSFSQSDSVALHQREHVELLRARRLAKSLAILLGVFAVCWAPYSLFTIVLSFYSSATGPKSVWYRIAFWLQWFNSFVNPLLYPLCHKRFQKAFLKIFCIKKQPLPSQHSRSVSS

One may read the Ki as a dissociation constant, usually derived from enzyme kinetics or from competition with a known ligand. Consider `CC(C)(C)c1ccc(OCCCN2CCN(c3ncccn3)CC2)cc1`, for which the Ki on Histamine H3 receptor was 3.83 µM.
What is called inhibition in vivo is the percentage by which the read-out fell short of the control. As to `Clc1ccc(CCCOCCCN2CCCCC2)cc1` [PITOLISANT], the inhibition in vivo at 1.25 mg/kg in the data set on Rattus norvegicus [1] stood at 87.4%. On Histamine H4 receptor, the inhibition constant (Ki) was more than 100 µM.
As usually defined, the pKb is the negative decadic logarithm of the Kb, by convention in mol/L. Usually ED50 stands for the midpoint of the dose-response relation. Consider `CC(C)(C)c1ccc(OCCCCN2CCN(c3ccncc3)CC2)cc1`, for which, on Histamine H3 receptor, the inhibition constant (Ki) worked out at 0.0378 µM. Further, the negative-log Kb (pKb) in data set [2] was 6.15; in the data set filed under Cavia porcellus [7] it was 6.39. Besides, the metabolised at 2 h in data set [3] was determined as 30%. Besides, the result (in the data set listed under Cavia porcellus [4]; in the data set with Mus musculus [8]; in data set [9]) was inactive. Also, in the data set on Rattus norvegicus [5], the ED50 came out at 10.7 mg/kg. For the same compound, the inhibition entry (in the data set on Rattus norvegicus [5]; in the data set listed under Cavia porcellus [7]; in data set [10]) was “Dose-dependent effect” in each case. Also, the outcome with Mus musculus [6] was Active. The Activity result in the data set on Mus musculus [11] was “Dose-dependent effect”.
As for `CC(C)(C)c1ccc(OCCCCN2CCN(c3cccnc3)CC2)cc1`, the Ki at Histamine H3 receptor turned out to be 3.42 µM.
Take `O=C1NC(=O)C(c2ccccc2)(c2ccccc2)N1` [PHENYTOIN]: in the data set on Mus musculus [12], the result was Active. For the same compound, the Activity entry with Mus musculus [13] is given as “Non-Toxic”.
With `CC(C)(C)c1ccc(OCCCN2CCN(c3cccnc3)CC2)cc1`, the Ki at Histamine H3 receptor came out at 8.16 µM.
As to `CCC(C)(C)c1ccc(OCCCCN2CCN(c3ncccn3)CC2)cc1`, the Ki at Histamine H3 receptor was 2.26 µM.
Still for that read-out and setting: then `CC(C)(C)c1ccc(OCCCN2CCN(c3cnccn3)CC2)cc1`, with 8.74 µM.
Take `CCC(C)(C)c1ccc(OCCCCN2CCN(c3ccncc3)CC2)cc1`: on Histamine H3 receptor, the Ki came out at 0.12 µM. Also, the outcome with Mus musculus [12] was Active.
Turning to `CCC(C)(C)c1ccc(OCCCN2CCN(c3cnccn3)CC2)cc1`, the Ki at Histamine H3 receptor came out at 6.21 µM.
On the same count and under the same terms, the figure for `CCC(C)(C)c1ccc(OCCCN2CCN(C(=O)C3CCCO3)CC2)cc1` (stereo not given) is more than 10 µM; for `CC(C)(C)c1ccc(OCCCN2CCN(C(=O)C3CCCO3)CC2)cc1` (stereo not given) it is more than 10 µM; for `CCC(C)(C)c1ccc(OCCCCN2CCN(C(=O)C3CCCO3)CC2)cc1` (stereo not given) it is more than 10 µM.
Turning to `CC(C)(C)c1ccc(OCCCCN2CCN(c3cnccn3)CC2)cc1`, the inhibition constant (Ki) at Histamine H3 receptor is 5.48 µM.
Same read-out and setting: then `CCC(C)(C)c1ccc(OCCCN2CCN(c3ncccn3)CC2)cc1`, with 5.41 µM.
Regarding `CCC(C)(C)c1ccc(OCCCCN2CCN(c3ccccn3)CC2)cc1`, the inhibition constant Ki on Histamine H3 receptor came to 0.482 µM.
As to `CCC(C)(C)c1ccc(OCCCCN2CCN(c3cnccn3)CC2)cc1`, the Ki on Histamine H3 receptor stood at 0.683 µM.
For `CCC(C)(C)c1ccc(OCCCN2CCN(c3ccncc3)CC2)cc1`, the inhibitory constant (Ki) on Histamine H3 receptor amounted to 0.0306 µM. Moreover, in the data set on Mus musculus [12], the outcome was Active.
For the compound `CCC(C)(C)c1ccc(OCCCN2CCN(c3ccccn3)CC2)cc1`, the Ki at Histamine H3 receptor turned out to be 5.2 µM.
With `CC(C)(C)c1ccc(OCCCCN2CCN(c3ccccn3)CC2)cc1`, the inhibition constant Ki at Histamine H3 receptor came out at 2.96 µM.
Turning to `CN1[C@@H]2CC[C@H]1C[C@@H](OC(=O)C(CO)c1ccccc1)C2` (stereo not given in full) [ATROPINE], the Kb in data set [14] was 0.00104 µM.
For the compound `CCC(C)(C)c1ccc(OCCCN2CCN(c3cccnc3)CC2)cc1`, the inhibition constant Ki at Histamine H3 receptor is 3.65 µM.
For the compound `CC(C)(C)c1ccc(OCCCCN2CCN(c3ncccn3)CC2)cc1`, the Ki on Histamine H3 receptor was 0.883 µM.
Still for that read-out and setting: then `CC(C)(C)c1ccc(OCCCN2CCN(c3ccccn3)CC2)cc1`, with more than 10 µM; and `CC(C)(C)c1ccc(OCCCCN2CCN(C(=O)C3CCCO3)CC2)cc1` (stereo not given), with more than 10 µM; and `CC(C)(C)c1ccc(OCCCN2CCCCC2)cc1`, with 0.022 µM.
On the same count and under the same terms, the figure for `CCC(C)(C)c1ccc(OCCCCN2CCN(c3cccnc3)CC2)cc1` is more than 10 µM.
For the compound `CC(C)(C)c1ccc(OCCCN2CCN(c3ccncc3)CC2)cc1`, at Histamine H3 receptor, the inhibition constant Ki amounted to 0.016 µM. Besides, the result with Mus musculus [12] was Active.

Values taken from ChEMBL document CHEMBL4152242, “Synthesis and biological activity of novel tert-butyl and tert-pentylphenoxyalkyl piperazine derivatives as histamine H3R ligands” (Eur J Med Chem, 2018).
